As usually defined, the IC50 is the midpoint of a concentration-inhibition curve.

Assay [1] in a line: Non cytotoxic IM activity index which is the ratio of IC50 of LcV to IC50 of MLR. In kind it is functional.
Assay [2] is filed under the species Mus musculus. The experiment in a line: (§1) Compound was tested for Immunosuppression activity by mixed lymphocyte reaction (MLR) in murine splenocytes of mice. In kind it is functional. In outline: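 Two-way MLR: Balb/c and C57Bl/6 splenocytes combined in wells holding dried compound (eight dilutions, 10 to 3.33 × 10^-6 mg/mL, applied in EtOH and evaporated; duplicates). Incubated 96 h at 37 °C, 5% CO2, then pulsed 15 h with [3H]thymidine. Incorporated label counted after glass-fibre filtration. Proliferation expressed as percent of control; IC50 interpolated.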

Assay [3] can be described thus: Compound was tested for Cytotoxic activity by lymphocyte viability assay. The settings on record: Mus musculus. An outline of the steps:
(§2)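 Balb/c mouse splenocytes alone, added to wells holding dried test compound (eight dilutions, 10 to 3.33 × 10^-6 mg/mL, applied in EtOH and evaporated); culture-medium wells serve as nonspecific control. Incubated 96 h at 37 °C, 5% CO2, then MTT added; formazan dissolved in 2-propanol and absorbance read at 570 nm.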

Assay [4] is filed under the species Mus musculus. Described as §1. In kind it is functional, organism-based. An outline of the steps:
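Two-way mixed lymphocyte reaction using splenocytes from Balb/c and C57Bl/6 mice, combined in equal volumes. Compounds were dissolved in absolute EtOH and tested at eight dilutions from 10 to 3.33 × 10^-6 mg/mL, in duplicate, with the solvent dried onto the wells. Cultures ran 96 h at 37 °C in 5% CO2, then were pulsed 15 h with [3H]thymidine. Incorporation was counted by scintillation; IC50 was interpolated from % proliferation relative to control.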

A short description of assay [5]: Compound was tested for Cytotoxic activity by lymphocyte viability assay. The settings on record: Mus musculus. In outline: as §2

Each structure is given as a SMILES string. ≈ marks a conversion by molar mass, not a printed value.

In the case of `COC(=O)[C@@H]1[C@H](c2cc(OC)c(OC)c(OC)c2)c2cc3c(cc2C2=NN(c4ccc(C)cc4)C[C@H]21)OCO3`, the Selectivity index in assay [1] is above 31. Moreover, the IC50 in the assay listed under Mus musculus [2] is 0.848 µg/mL (≈ 1.6 µM); in assay [3], above 26 µg/mL.
In the same order, the values of `COc1cc([C@@H]2c3cc4c(cc3C3=NOC[C@H]3[C@@H]2C(=O)O)OCO4)cc(OC)c1OC` are above 3333, below 0.009 µg/mL and 30 µg/mL (≈ 70.2 µM).
For the compound `COc1cc([C@@H]2c3cc4c(c(O)c3C[C@H]3COC(=O)[C@@H]32)OCO4)cc(OC)c1OC` [BETA-PELTATIN A], the Selectivity index in assay [1] is listed as above 2085. The IC50 is below 0.00945 µg/mL in the assay listed under Mus musculus [2] and 19.7 µg/mL (≈ 47.5 µM) in assay [3].
Take `COc1cc(C2C3=C(COC3=O)Cc3cc4c(cc32)OCO4)cc(OC)c1OC` (configuration not stated): the Selectivity index in assay [1] is reported as above 3333. Also, the half-inhibitory concentration (IC50) stood at 0.00825 µg/mL (≈ 0.0208 µM) in the assay filed under Mus musculus [4] and 27.5 µg/mL (≈ 69.4 µM) in assay [3].
In the case of `COc1cc([C@@H]2c3cc4c(cc3[C@H](O)[C@H]3COC(=O)[C@H]23)OCO4)cc(OC)c1OC` [PODOFILOX], the figures for the concentration for half-maximal inhibition (IC50) (in assay [5]; in the assay filed under Mus musculus [4]) were 280 µg/mL (≈ 676 µM) and below 0.128 µg/mL, respectively. The Selectivity index in assay [1] is on record as above 2190.
Take `COc1cc([C@@H]2c3cc4c(cc3C[C@H]3COC(=O)[C@@H]32)OCO4)cc(OC)c1O` [4'-DEMETHYLDEOXYPODOPHYLLOTOXIN]: the Selectivity index in assay [1] is 4097. Also, the concentration for half-maximal inhibition (IC50) in the assay listed under Mus musculus [2] is 0.00281 µg/mL (≈ 0.00731 µM); in assay [3], 11.5 µg/mL (≈ 29.9 µM).
The matching figures for `COc1cc([C@@H]2c3cc4c(cc3C(=O)[C@H]3COC(=O)[C@H]23)OCO4)cc(OC)c1O`: above 2, 11.8 µg/mL (≈ 29.6 µM) and above 25 µg/mL.
In the same order, the values of `COc1cc([C@@H]2c3cc4c(c(O)c3C[C@H]3COC(=O)[C@@H]32)OCO4)cc(OC)c1O` are above 2586, below 0.00495 µg/mL and 12.8 µg/mL (≈ 32 µM).
The matching figures for `COC(=O)[C@@H]1[C@H](c2cc(OC)c(OC)c(OC)c2)c2cc3c(cc2C2=NN(C(C)=O)C[C@H]21)OCO3`: above 13, 7.68 µg/mL (≈ 15.9 µM) and above 100 µg/mL.
As to `COc1cc(C2c3cc4c(cc3[C@@H](OC(C)=O)C3COC(=O)C23)OCO4)cc(OC)c1OC(C)=O` (some centres not stated), the Selectivity index in assay [1] amounted to 50. Also, the IC50 is 0.453 µg/mL (≈ 0.935 µM) in the assay filed under Mus musculus [4] and 22.8 µg/mL (≈ 47.1 µM) in assay [3].
`COc1cc(C2c3cc4c(cc3CC3COC(=O)C32)OCO4)cc(OC)c1OC(C)=O` (configuration not stated): in assay [1], the Selectivity index was 220. Moreover, the half-maximal inhibitory concentration (IC50) was 0.0718 µg/mL (≈ 0.168 µM) in the assay filed under Mus musculus [4] and 15.8 µg/mL (≈ 37.1 µM) in assay [3].
For the compound `COc1cc([C@@H]2c3cc4c(cc3C3=NN(c5ccccc5)C[C@H]3[C@@H]2COC(C)=O)OCO4)cc(OC)c1OC`, the Selectivity index in assay [1] is above 11. Besides, the 50% inhibitory concentration (IC50) in the assay filed under Mus musculus [2] was 9.29 µg/mL (≈ 17.5 µM); in assay [3], above 100 µg/mL.
Consider `COc1cc([C@@H]2c3cc4c(cc3[C@@H](O)[C@H]3COC(=O)[C@H]23)OCO4)cc(OC)c1OC` [EPIPODOPHYLLOTOXIN], for which the Selectivity index in assay [1] was above 284. Moreover, the IC50 in the assay filed under Mus musculus [2] was 0.229 µg/mL (≈ 0.553 µM); in assay [3], above 65 µg/mL.
In the same order, the values of `COC(=O)[C@@H]1[C@H](c2cc(OC)c(OC)c(OC)c2)c2cc3c(cc2C(=O)[C@H]1CO)OCO3` are above 18, 1.41 µg/mL (≈ 3.17 µM) and above 25 µg/mL.

The record behind these values is ChEMBL document CHEMBL1129241, “Immunosuppressive cyclolignans” (J Med Chem, 1996).
